A selection: hits, their analogues and other compounds. The true share with any hit is near 4.2%.
GAA850 FXN act – increases GAA850 frataxin promoter reporter activity; HEK293 lucGAA850 FXN promoter luciferase reporter, 24 h; percent of 10 µM SAHA response; activation, % at 6 µM; actives 0.56% (n = 360,000); AID 540364;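 active means activation above the average of all compounds screened plus 3 SD, cutoff fixed separately per campaign, cut at about 7.5% in these data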;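 further: 0% = DMSO wells and 100% = 10 µM SAHA wells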
PfM18AAP inh – PfM18AAP enzyme inhibition. inhibition, % at 7.35 µM. actives 1.2% (n = 290,000). AID 1822. recombinant PfM18AAP, H-Glu-NHMec fluorogenic cleavage;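 active means inhibition above the campaign mean inhibition over all tested compounds plus 3 SD, cut at about 28% in these data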;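 further: 0% = plate median of test compound wells and 100% = 2 mM ZnCl2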
SENP1 FRET inh – blocks the human SENP1 SUMO protease catalytic domain | Q9P0U3 | recombinant SENP1 catalytic domain, CyPet-SUMO1-YPet FRET cleavage | inhibition, % at 10 µM | actives 0.21% (n = 360,000) | AID 624204;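 active means inhibition at least 30% at 10 µM, raw YFP signal under a set limit, fluorescence ratio 0.5 to 1.5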;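 further: 0% = enzyme with DMSO and 100% = no enzyme wells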
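Test system: human SENP1 catalytic domain; medium: Tris pH 8 buffer plus EDTA, NaCl, BME, BSA, NP40, catalase; incubation: 50 min reaction at room temperature; technique: FRET, CFP and YFP emission; controls: no-enzyme low control and enzyme-plus-DMSO high control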
Fh CTSL1 inh – counter-screen for PFM18AAP inhibitors: inhibitors of F. hepatica cathepsin L1. recombinant F. hepatica cathepsin L1, Z-Leu-Arg-MCA fluorescence. inhibition, % at 5.96 µM. actives 0.49% (n = 300,000). AID 1906;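 active means inhibition above the mean of all tested compounds plus 3 SD, set per screening campaign, cut at about 17% in these data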;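 further: 0% = plate median of test compound wells and 100% = 1 µM Z-Phe-Ala-diazomethylketone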
AHR activator – activators of human aryl hydrocarbon receptor. P35869. AHR-responsive luciferase reporter cells, luminescence. activation, % at 5 µM. actives 2.5% (n = 320,000). AID 2796; in the data active means activation above about 47%;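 further: 0% = vehicle wells and 100% = reference agonist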
HDAC3 inhib – human HDAC3 inhibition | O15379 | recombinant HDAC3, fluorogenic peptide/trypsin coupled, fluorescence | inhibition, % at 8.3 µM | actives 0.15% (n = 320,000) | AID 2718; in the data active means inhibition above about 26%, passing the limit was not always enough
Target sequence (O15379 whole entry, looked up): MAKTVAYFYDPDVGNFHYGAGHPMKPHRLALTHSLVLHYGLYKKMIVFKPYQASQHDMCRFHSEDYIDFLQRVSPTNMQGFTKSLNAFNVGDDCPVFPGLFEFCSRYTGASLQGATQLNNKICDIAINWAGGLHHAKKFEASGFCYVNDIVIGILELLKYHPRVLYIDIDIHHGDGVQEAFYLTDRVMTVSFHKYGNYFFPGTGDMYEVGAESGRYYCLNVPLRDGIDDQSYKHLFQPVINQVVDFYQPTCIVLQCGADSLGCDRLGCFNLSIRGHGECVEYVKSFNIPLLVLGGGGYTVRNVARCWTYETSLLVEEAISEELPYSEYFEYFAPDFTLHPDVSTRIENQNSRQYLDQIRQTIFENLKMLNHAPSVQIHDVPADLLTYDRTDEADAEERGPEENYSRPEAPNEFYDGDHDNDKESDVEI
An asterisk follows results filed as active; · = not tested or not shown.

SMILES	GAA850 FXN act	PfM18AAP inh	SENP1 FRET inh	Fh CTSL1 inh	AHR activator	HDAC3 inhib
NC(N)=N/N=C/c1cn(-c2ccccc2)nc1-c1cccs1	2	6	3	1	50*	3
CCOP(=O)(OCC)c1ccc(OP(=O)(c2cccc([N+](=O)[O-])c2)c2cccc([N+](=O)[O-])c2)cc1	2	-3	6	-1	-2	57*
CCn1nc(-c2cccs2)nc2c(=O)n(C)c(=O)nc1-2	-14	·	44*	·	·	·
ClC(Cl)=C(c1ccc(Cl)cc1)c1ccc(Cl)cc1	1	·	-1	-6	-4	-9
CCC(c1nnnn1Cc1ccccc1)N1CCC(n2c(=O)[nH]c3ccccc32)CC1 (stereo not given)	·	·	2	·	·	·
COCC(C)OC(=O)c1c(N)n(Cc2ccco2)c2nc3ccccc3nc12 (stereo not given)	2	16	-17	5	63*	-61
Cc1ccsc1C(=O)C1CCCN(Cc2c(C)nn(C(C)C)c2C)C1 (stereo not given)	-2	-4	4	-4	0	-12
O=[N+]([O-])/C=C/c1c(Cl)cccc1Cl	9.0*	·	3	·	·	·
Cc1ccc(S(=O)(=O)NCCC(=O)Nc2ccc(Cl)cc2C(=O)c2ccccc2)cc1	-1	3	2	0	-2	2
COP(=O)(NC(C)=O)SC (stereo not given)	-1	·	3	·	·	·
O=C(O)c1cc[c]([Hg][Cl])cc1	6	·	-3	-2	-2	95*
CCN(CC)c1ccc(C=C2C(=O)N(C)C(=S)N(C)C2=O)o1	1	3	87*	2	10	2
COC(=O)C1=CO[C@@H](C)[C@@H]2CN(CCc3c[nH]c4ccccc34)CC[C@H]12	-2	·	-6	2	5	9
CCCCc1nc2ccccc2c(=O)n1-c1ccccc1O	3	5	-4	0	73*	6
Clc1ccc(OCC#CCN2CCOCC2)cc1	1	1	-1	-6	0	-7
Cc1ccc2c(c1N)C(=O)c1ccccc1C2=O	5	·	53*	·	73*	1
COc1ccc(N2CCN(Cc3nc4ccccc4[nH]3)CC2)cc1	-1	12	-5	17*	2	1
CCN(CC)c1ccc(/C=C/[N+](=O)[O-])cc1	0	23	32*	2	3	7
CCN(CC)c1ccc(/C=C2\C(=O)NC(=S)N(c3ccc(OC)cc3OC)C2=O)o1	0	·	78*	2	-2	12
CC(C)C/C(=N/O)c1cn(C)c2ccccc12	0	4	1	-3	20	0
COc1ccc(N2C(=O)/C(=C/c3ccc(N(C)C)o3)C(=O)NC2=S)cc1	0	13	69*	6	1	9
C[C@@H]1CN([C@H](C)CO)C(=O)CCCn2cc(nn2)CO[C@H]1CN(C)C(=O)Oc1ccc2ccccc2c1	-2	·	0	·	·	·
CC1=NCCc2c1[nH]c1cc(O)ccc21	-2	·	-29	3	19	-67
COc1ccccc1CCNCc1cccc(C(F)(F)F)c1	0	-12	0	2	1	-7
CC(=NCc1ccc2c(c1)OCO2)c1c(O)n(C)c(=O)n(C)c1=O	-2	4	0	-1	58*	4
SMILES	GAA850 FXN act	PfM18AAP inh	SENP1 FRET inh	Fh CTSL1 inh	AHR activator	HDAC3 inhib
C[C@@H]1O[C@@H](O[C@@H]2C=C3CC[C@@H]4C(CC[C@]5(C)[C@@H](c6ccc(=O)oc6)CC[C@]45O)[C@@]3(C)CC2)[C@H](O)[C@H](O)[C@H]1O (stereo not given in full)	-14	·	-1	·	-6	3
CCOC(=O)C(NC(=O)CC)(Nc1ccc(C(O)(C(=O)OCC)C(F)(F)F)cc1C)C(F)(F)F (stereo not given)	-4	5	-1	0	7	12
COc1cccc(N2C(=O)/C(=C/c3ccc(C)o3)C(=O)NC2=S)c1	1	11	-12	0	5	7
Brc1ccc2c(c1)CN(CC1CCCCC1)Cc1cnnn1-2	·	·	1	·	·	·
CC(C)[C@H]1C(=O)N2CCC[C@H]2[C@]2(O)O[C@](NC(=O)[C@@H]3C=C4c5cccc6[nH]cc(c56)C[C@H]4N(C)C3)(C(C)C)C(=O)N12	0	5	-29	36*	12	0
O=C(c1cccc2ccccc12)C1CCCN(C2CCC2)C1 (stereo not given)	0	-2	1	-1	8	-4
COC(=O)C(O)(c1c(C)[nH]n(-c2ccccc2)c1=O)C(F)(F)F (stereo not given)	0	16	4	20*	12	-3
Oc1cc2c(cc1O)[C@H]1c3ccccc3CN[C@@H]1CC2	·	90*	·	-5	-1	0
CCN(CC)c1ccc(N=Cc2c(O)n(-c3ccccc3)c(=O)[nH]c2=O)cc1	-1	18	-37	1	8	14
CN1C(=O)C(=Cc2ccc(N3CCCCC3)o2)C(=O)N(C)C1=S	2	-6	88*	4	2	-1
CC(C)[C@H]1C(=O)O[C@@H]2CCN3CC=C(COC(=O)[C@](C)(O)[C@]1(C)O)[C@H]23	-1	14	-1	-2	-1	-9
CCN(CC)c1ccccc1	-1	·	-3	·	1	-7
CN1Cc2c(c(C#N)c(N)n(C)c2=S)CC1(C)C	-1	-11	-27	7	1	-18
C/C(=N\NC(=O)c1ccccc1)c1c(O)n(Cc2ccccc2)c(=O)[nH]c1=O	4	7	-5	0	8	5
C[C@@H]1O[C@@H](O[C@@H]2C=C3CCC4C(CC[C@]5(C)[C@@H](c6ccc(=O)oc6)CC[C@]45O)[C@@]3(C)CC2)[C@H](O)[C@H](O)[C@H]1O (stereo not given in full)	-14	·	2	25*	-8	-9
COC(=O)C1=C(c2cccc(C#N)c2)C[C@@H]2CC[C@H]1N2C(=O)N1CCC(O)CC1	0	·	1	·	9	-4
O=C(Cc1ccccc1)OCC(=O)c1ccccc1	1	-11	1	·	·	-1
Oc1c(Cl)c(Cl)c(Cl)c(Cl)c1Cl	-1	·	2	-1	79*	5
COc1ccc2c3c([nH]c2c1)C(C)=NCC3	1	4	-32	-4	50*	-13
CC[n+]1c(/C=C/C=C/c2ccc(N(C)C)cc2)sc2ccccc21	-7	-4	26	0	1	1

Screens deposited in PubChem by several laboratories.
